Experimental data collected from several papers.
Each line is one published result; the experiments were not run side by side.
Target: Cytochrome P450 2C9 (CYP2C9, Homo sapiens, UniProt P11712)
Effect on: enzyme activity
Action: inhibitor

| Structure (SMILES) | assay | test system | conditions | endpoint | value |
| --- | --- | --- | --- | --- | --- |
| COc1ccc2c(Cc3ccccc3F)c3n(c(=O)c2c1OC)CCc1cc2c(cc1-3)OCO2 |  |  |  | IC50 | > 10 µM |
| O=C(NCCN1CCCC1)c1cc(-c2ccc(CN3CCOCC3)cc2)nc2ccc(F)cc12 |  | human, liver microsomes |  | IC50 | > 100 µM |
| COc1ccc2c(Cc3ccccc3F)c3[n+](cc2c1OC)CCc1cc2c(cc1-3)OCO2 |  |  |  | IC50 | > 10 µM |
| C[C@@H](c1ccc2nccn2c1)n1nnc2ncc(-c3cnn(C)c3)nc21 |  | human, liver microsomes | pH 7.4 | IC50 | 4.7 µM |
| Nc1nc(N)c2nc(CNc3ccc(C(=O)c4ccccc4)cc3)cnc2n1 | luciferase |  |  | IC50 | 25.1 µM |
| Cc1cc(C)c2c(c1)[C@@H](N(Cc1cc(C(F)(F)F)cc(C(F)(F)F)c1)c1nnn(C)n1)CCCN2C[C@H]1CC[C@H](C(=O)O)CC1 |  | human, liver microsomes | pH 7.4 | Ki | 0.57 µM |
| CCCOC(=O)C1CCN(C(=O)c2ccc(N(C)Cc3cnc4nc(N)nc(N)c4n3)cc2)CC1 | luciferase |  |  | IC50 | 5.5 µM |
| C[C@H]1CN(c2n[nH]c3nc(N[C@H]4CC[C@H](NS(=O)(=O)CCC(F)(F)F)CC4)ncc23)CCO1 |  |  |  | IC50 | > 100 µM |
| Cc1cc2c(F)c(Oc3ncnn4cc(OC[C@@H](C)O)c(C)c34)ccc2[nH]1 | fluorescence |  | 15 min | IC50 | 1.39 µM |
| Ic1ccc(CSCn2ccnc2)cc1 |  | MFC | 30 min, pH 7.4 | IC50 | 0.155 µM |
| COc1ccn2c(Nc3ccccc3F)c(-c3ccncn3)nc2c1 |  |  |  | IC50 | 0.41 µM |
| CCc1cc(/C(C)=N/OCc2ccc(C3CCCCC3)c(C(F)(F)F)c2)ccc1CN1CC(C(=O)O)C1 |  | human, liver microsomes | 20 min | IC50 | ~1.3 µM |
| C=CC(=O)Nc1cc(Nc2nccc(Nc3cc(Cl)c(F)cc3C(C)(C)O)n2)c(OC)cc1N1CC[C@@H](N(C)C)C1 |  | human, liver microsomes |  | IC50 | > 30 µM |
| Nc1nc(N)c2nc(CNc3ccc(C(=O)NCCc4ccccc4)cc3)cnc2n1 | luciferase |  |  | IC50 | 18.6 µM |
| Cc1ccc2nc(-c3ccccc3)c(CNc3ccc(F)cc3)n2c1 |  |  |  | IC50 | 0.41 µM |
